Reference: ChEMBL document CHEMBL1136710, “Phenylbutyrates as potent, orally bioavailable vitronectin receptor (integrin alphavbeta3) antagonists” (Bioorg Med Chem Lett, 2003)

Columns and labels:
Integrin alpha-V/beta-5 = Integrin alpha-V/beta-5 (Homo sapiens, UniProt P06756+P18084); experiment: Binding affinity for alphaV-beta5 vitronectin receptor; assay type: protein-complex assay
Procedure, shortened: (§1)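 Competitive radioligand binding to isolated human integrin, αvβ3 or αvβ5, with 3H-SK&F-107260 as the displaced ligand; Ki values are means of two to three separate experiments.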

[1] = Plasma clearance in rat; assay type: ADME, organism-based; settings: read-out: Clp
Procedure, shortened: (§2)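 Rats (three per compound) dosed iv and po; plasma concentration–time data analysed non-compartmentally for half-life and clearance; oral bioavailability calculated from dose-normalized iv and po AUC (area under plasma concentration–time curve).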

Integrin alpha-V/beta-3 [2] = target: T1, Integrin alpha-V/beta-3 (Homo sapiens, UniProt P05106+P06756); experiment: Binding affinity for alphav/beta 3 vitronectin receptor in HEK cells; assay type: cell-based, HEK293
Procedure, shortened: (§3)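 Cell-based αvβ3 assay: HEK 293 cells transfected with human αvβ3; inhibition of adhesion to purified human vitronectin measured; IC50 values are means of two experiments, each in triplicate, run with an internal standard.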

Integrin alpha-V/beta-3 [3] = target: T1, Integrin alpha-V/beta-3; experiment: Binding affinity for alphaV-beta3 vitronectin receptor; assay type: protein-complex assay; procedure, shortened: as §1
[4] = Half life period in rat; assay type: ADME, organism-based; settings: in vivo; procedure, shortened: as §2
[5] = Oral bioavailability in rat; assay type: ADME, organism-based; settings: in vivo; procedure, shortened: as §2
[6] = target: Integrin alpha-IIb/beta-3 (Homo sapiens, UniProt P05106+P08514); experiment: Binding affinity for alphaIIb-beta3 vitronectin receptor; assay type: protein-complex assay
Integrin alpha-V/beta-3 [7] = target: T1, Integrin alpha-V/beta-3; experiment: Inhibition of HEK 293 cell adhesion to vitronectin by human alphaV-beta3 integrin; assay type: cell-based, HEK293; procedure, shortened: as §3
Homo sapiens = organism: Homo sapiens; experiment: Compound was tested for the inhibition of human vascular smooth muscle cell migration; assay type: functional

Integrin alpha-V/beta-5, sequence (P06756 31-889 limits assumed): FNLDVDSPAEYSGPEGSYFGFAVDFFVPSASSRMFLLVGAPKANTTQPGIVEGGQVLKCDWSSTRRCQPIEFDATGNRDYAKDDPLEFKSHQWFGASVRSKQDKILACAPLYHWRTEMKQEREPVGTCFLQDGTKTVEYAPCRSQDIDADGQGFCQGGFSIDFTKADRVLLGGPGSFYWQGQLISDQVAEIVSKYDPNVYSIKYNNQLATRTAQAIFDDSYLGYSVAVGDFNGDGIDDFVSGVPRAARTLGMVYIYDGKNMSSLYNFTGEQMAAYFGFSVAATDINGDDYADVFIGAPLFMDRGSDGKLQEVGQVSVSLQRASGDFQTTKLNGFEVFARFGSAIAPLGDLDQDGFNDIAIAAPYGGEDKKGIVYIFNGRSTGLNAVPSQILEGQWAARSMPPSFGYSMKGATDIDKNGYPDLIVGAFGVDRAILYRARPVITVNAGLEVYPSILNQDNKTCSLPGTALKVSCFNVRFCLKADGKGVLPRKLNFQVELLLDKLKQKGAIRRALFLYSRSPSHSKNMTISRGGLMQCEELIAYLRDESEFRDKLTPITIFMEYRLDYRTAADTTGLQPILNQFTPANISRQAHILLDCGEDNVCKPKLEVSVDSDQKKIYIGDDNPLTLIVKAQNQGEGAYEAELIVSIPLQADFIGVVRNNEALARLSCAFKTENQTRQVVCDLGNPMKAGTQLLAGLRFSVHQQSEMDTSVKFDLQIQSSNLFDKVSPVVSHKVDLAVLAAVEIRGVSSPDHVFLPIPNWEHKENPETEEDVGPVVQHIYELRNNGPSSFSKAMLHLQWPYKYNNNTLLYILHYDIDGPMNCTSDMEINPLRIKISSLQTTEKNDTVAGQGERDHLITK
Integrin alpha-V/beta-5, sequence (P06756 891-1048 limits assumed): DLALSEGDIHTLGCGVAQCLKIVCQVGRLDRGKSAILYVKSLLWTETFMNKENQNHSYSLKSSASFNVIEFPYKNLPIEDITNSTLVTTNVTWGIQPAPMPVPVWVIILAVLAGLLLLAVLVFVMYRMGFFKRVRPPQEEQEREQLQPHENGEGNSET
Integrin alpha-V/beta-5, sequence (P18084 24-799 limits assumed): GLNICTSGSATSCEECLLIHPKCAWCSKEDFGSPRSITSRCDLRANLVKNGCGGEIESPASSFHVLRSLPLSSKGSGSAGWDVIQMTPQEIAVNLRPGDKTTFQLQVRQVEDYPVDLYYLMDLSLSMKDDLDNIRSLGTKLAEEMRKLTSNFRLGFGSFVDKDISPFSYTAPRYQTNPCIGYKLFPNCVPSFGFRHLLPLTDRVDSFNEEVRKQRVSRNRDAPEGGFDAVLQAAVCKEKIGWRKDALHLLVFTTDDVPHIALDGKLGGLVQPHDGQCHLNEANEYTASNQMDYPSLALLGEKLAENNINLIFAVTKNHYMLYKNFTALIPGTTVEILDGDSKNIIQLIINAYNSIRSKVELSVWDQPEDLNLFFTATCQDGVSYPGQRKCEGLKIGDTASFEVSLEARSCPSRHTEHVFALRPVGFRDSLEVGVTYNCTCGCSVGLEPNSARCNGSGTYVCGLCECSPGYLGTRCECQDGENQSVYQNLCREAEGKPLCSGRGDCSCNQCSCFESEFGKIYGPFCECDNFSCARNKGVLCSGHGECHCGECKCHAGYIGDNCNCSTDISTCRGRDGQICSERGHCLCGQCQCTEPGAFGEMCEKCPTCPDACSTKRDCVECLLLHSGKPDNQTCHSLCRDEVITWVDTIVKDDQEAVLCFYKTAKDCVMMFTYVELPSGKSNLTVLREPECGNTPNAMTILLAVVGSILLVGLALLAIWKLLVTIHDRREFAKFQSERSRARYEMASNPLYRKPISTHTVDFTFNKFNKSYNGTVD
T1 sequence (P05106 27-788 limits assumed): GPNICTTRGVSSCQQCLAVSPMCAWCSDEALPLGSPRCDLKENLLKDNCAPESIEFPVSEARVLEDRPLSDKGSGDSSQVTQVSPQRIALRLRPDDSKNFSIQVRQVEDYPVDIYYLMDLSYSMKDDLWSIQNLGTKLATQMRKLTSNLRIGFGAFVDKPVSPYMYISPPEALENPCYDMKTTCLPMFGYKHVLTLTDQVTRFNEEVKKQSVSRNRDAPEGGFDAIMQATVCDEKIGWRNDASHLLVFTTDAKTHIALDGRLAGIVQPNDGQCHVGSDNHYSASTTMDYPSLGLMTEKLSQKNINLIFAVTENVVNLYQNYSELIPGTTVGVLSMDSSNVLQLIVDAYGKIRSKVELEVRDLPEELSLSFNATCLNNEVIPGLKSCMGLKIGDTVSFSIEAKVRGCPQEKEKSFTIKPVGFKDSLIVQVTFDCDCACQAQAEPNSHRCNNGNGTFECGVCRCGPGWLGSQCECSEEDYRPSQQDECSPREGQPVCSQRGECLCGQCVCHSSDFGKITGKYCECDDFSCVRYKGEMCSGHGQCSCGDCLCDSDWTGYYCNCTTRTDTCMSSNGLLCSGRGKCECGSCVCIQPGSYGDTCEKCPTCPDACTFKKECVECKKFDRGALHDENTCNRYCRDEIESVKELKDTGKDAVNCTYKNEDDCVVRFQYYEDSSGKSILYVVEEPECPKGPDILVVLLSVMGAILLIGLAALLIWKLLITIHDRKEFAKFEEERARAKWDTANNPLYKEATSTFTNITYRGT
T1 sequence (P06756 31-889 limits assumed): as the sequence (P06756 31-889 limits assumed) above
T1 sequence (P06756 891-1048 limits assumed): as the sequence (P06756 891-1048 limits assumed) above
Integrin alpha-IIb/beta-3, sequence (P05106 27-788 limits assumed): as the sequence (P05106 27-788 limits assumed) above
Integrin alpha-IIb/beta-3, sequence (P08514 32-887 limits assumed): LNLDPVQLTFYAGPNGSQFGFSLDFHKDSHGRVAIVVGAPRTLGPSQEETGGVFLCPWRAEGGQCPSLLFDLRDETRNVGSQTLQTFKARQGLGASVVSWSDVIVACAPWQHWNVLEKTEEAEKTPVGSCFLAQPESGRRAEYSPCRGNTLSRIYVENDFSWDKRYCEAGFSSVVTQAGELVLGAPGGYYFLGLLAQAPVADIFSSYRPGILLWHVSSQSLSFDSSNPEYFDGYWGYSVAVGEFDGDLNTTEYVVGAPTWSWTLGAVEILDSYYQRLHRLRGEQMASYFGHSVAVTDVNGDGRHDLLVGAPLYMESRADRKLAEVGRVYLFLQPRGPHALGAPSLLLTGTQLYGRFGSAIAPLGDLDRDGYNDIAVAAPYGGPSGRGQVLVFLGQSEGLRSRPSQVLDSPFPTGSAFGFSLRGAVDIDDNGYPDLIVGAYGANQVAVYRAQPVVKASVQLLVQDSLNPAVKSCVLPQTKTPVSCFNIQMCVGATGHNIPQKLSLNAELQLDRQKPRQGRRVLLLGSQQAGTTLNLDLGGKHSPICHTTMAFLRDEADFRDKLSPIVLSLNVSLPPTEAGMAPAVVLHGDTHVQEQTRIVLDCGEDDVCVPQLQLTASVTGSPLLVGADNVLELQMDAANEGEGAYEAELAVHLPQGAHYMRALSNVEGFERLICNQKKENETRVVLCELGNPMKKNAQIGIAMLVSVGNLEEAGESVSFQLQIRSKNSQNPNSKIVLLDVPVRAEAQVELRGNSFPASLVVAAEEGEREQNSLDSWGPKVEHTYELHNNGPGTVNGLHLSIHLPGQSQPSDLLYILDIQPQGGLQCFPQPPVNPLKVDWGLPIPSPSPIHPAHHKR
Integrin alpha-IIb/beta-3, sequence (P08514 891-1039 limits assumed): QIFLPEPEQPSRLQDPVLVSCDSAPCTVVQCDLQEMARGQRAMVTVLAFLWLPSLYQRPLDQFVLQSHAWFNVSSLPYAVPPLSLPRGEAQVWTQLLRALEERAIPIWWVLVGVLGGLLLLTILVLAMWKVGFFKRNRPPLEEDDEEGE

Ki (Integrin alpha-V/beta-5) [nM] | clearance [1] [mL/min/kg] | IC50 (Integrin alpha-V/beta-3 [2]) [nM] | Ki (Integrin alpha-V/beta-3 [3]) [nM] | half-life [4] [h] | bioavailability [5] [%] | Ki [6] [nM] | IC50 (Integrin alpha-V/beta-3 [7]) [nM] | IC50 (Homo sapiens) [nM] | Compound
2.5 | 6 | 30 | 2.5 | 1.58 | 100 | 36000 |  | 26 | O=C(O)C[C@H](Cc1ccc(OCCc2ccc3c(n2)NCCC3)cc1)c1ccccc1
 | 4.9 | 330 | 7 | 5.17 | 100 |  |  |  | CNc1cccc(CCOc2ccc(C[C@@H](CC(=O)O)c3ccccc3)cc2)n1

The remaining lines, values behind:

Compound | Ki (Integrin alpha-V/beta-5) [nM] | clearance [1] [mL/min/kg] | IC50 (Integrin alpha-V/beta-3 [2]) [nM] | Ki (Integrin alpha-V/beta-3 [3]) [nM] | half-life [4] [h] | bioavailability [5] [%] | Ki [6] [nM] | IC50 (Integrin alpha-V/beta-3 [7]) [nM] | IC50 (Homo sapiens) [nM]
O=C(O)C[C@@H]1Cc2ccc(OCCCNc3ccccn3)cc2Cc2ccccc21 | 2.6 |  |  |  |  |  |  |  | 
O=C(O)C[C@H](Cc1ccc(OCCCNc2ccccn2)cc1)c1ccccc1 |  | 7.2 | 470 | 12 | 2.4 | 100 |  |  | 
O=C(O)CC(Cc1ccc(OCCCNc2ccccn2)cc1)c1ccccc1 (centres undefined) | 6 |  |  | 32 |  |  | > 10000 | 500 | 
O=C(O)C[C@@H](Cc1ccc(OCCCNc2ccccn2)cc1)c1ccccc1 |  |  |  | 170 |  |  |  |  | 
